Reference: ChEMBL document CHEMBL3868590, “Quambalarine B, a Secondary Metabolite from Quambalaria cyanescens with Potential Anticancer Properties” (J Nat Prod, 2016)
The source made the active and inactive calls. The calls are words filed in the database; no cut-off is given here.

Experiments:
[1] = test system: NALM-6; experiment: Cytostatic activity against eFluor670-labelled human NALM6 cells assessed as live cells at 2 umol/L measured on day 2 by Hoechst-33258 staining-based FACS analysis (reference value: 97.7%); format: functional
[2] = test system: Jurkat; experiment: Cytostatic activity against human Jurkat cells at 2 umol/L measured after 2 to 3 days using Burker counting chamber; format: functional, cell-based
Procedure, shortened: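 Cells were seeded at 2.5 × 10^5 cells/mL in DMSO-containing medium, with or without 2 μmol/L compound. Cells were counted daily in a Bürker chamber. PDL was calculated as log(Nf/N0)/log 2 over 6 days. Values are mean ± SD of three experiments, compared with DMSO controls.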

[3] = test system: Jurkat; experiment: Decrease in C-MYC mRNA level in human Jurkat cells at EC50 measured after 24 hrs by RT-qPCR analysis; format: functional, cell-based
[4] = test system: REH; experiment: Inhibition of P70S6K in human REH cells assessed as decrease in phosphorylated P70S6K expression at EC50 by immunoblot analysis; format: cell-based; settings: TDE = time-dependent effect
Procedure, shortened: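 Cells prepared as for RT-qPCR (7.5 × 10^5 cells/mL). Treated either with the line-specific EC50 concentration over a time course, or 24 h with graded concentrations up to that EC50. Cells washed with phosphatase inhibitors and lysed in RIPA; 40 μg protein per lane on SDS-PAGE, then nitrocellulose. Immunoblotted for C-MYC, P70S6K, p-P70S6K (Ser424) and actin.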

[5] = test system: NALM-6; experiment: Cytostatic activity against eFluor670-labelled human NALM6 cells assessed as live cells at 2 umol/L measured immediately after compound addition by Hoechst-33258 staining-based FACS analysis (reference value: 95.8%); format: functional
[6] = molecular target: Myc proto-oncogene protein (Homo sapiens) (UniProt P01106); experiment: Inhibition of C-MYC in human NALM6 cells assessed as decrease in GLS level at EC50 measured after 24 hrs by RT-qPCR analysis; format: cell-based; settings: NALM-6
Sequence of Myc proto-oncogene protein (Homo sapiens) (P01106 whole entry): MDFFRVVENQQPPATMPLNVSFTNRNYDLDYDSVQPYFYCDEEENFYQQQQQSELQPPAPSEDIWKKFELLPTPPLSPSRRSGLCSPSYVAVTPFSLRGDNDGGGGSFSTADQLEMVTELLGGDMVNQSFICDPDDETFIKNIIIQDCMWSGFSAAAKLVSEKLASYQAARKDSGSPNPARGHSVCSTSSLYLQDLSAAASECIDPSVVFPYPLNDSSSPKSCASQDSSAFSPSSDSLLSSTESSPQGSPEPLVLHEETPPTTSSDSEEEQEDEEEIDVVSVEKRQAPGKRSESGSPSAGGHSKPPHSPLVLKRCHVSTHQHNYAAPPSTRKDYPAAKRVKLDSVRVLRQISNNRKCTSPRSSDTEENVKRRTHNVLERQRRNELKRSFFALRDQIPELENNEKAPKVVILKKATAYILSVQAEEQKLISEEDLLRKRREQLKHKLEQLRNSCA

For CCCCCC(=O)C1=C(O)C(=O)c2c(O)c(O)cc(O)c2C1=O, the Activity [1] was 97.7%, the Activity [2] was “Active” and the Activity [3] was “Active”. For the same compound, the inhibition [4] was “Tde”, the Activity [5] was 95.8% and the inhibition [6] was “Active”.
